Assay results: ChEMBL document CHEMBL5241063, “Synthetic and medicinal perspective of quinolines as antiviral agents” (Eur J Med Chem, 2021)

Legend:
[1] = Inhibition of HIV-1 integrase; design: species or system Human immunodeficiency virus 1
[2] = test system: Human immunodeficiency virus 1; assay: Antiviral activity against HIV-1 IIIB infected in human MT2 cells assessed as inhibition of viral replication by p24 ELISA method; format: functional, organism-based; conditions: Human immunodeficiency virus 1, IIIB
[3] = test system: Human immunodeficiency virus 1; assay: Antiviral activity against HIV-1 92US657 infected in human MT2 cells assessed as inhibition of viral infection; format: functional, organism-based; conditions: Human immunodeficiency virus 1, 92US657, MT2
enterovirus D68 = assay: Antiviral activity against Enterovirus D68 US/KY/14-18953 infected in human RD cells assessed as reduction in virus induced cytopathic effect; format: functional, organism-based; conditions: Enterovirus D, US/KY/14-18953, RD
[4] = Selectivity index, ratio of CC50 for cytotoxicity against human RD cells to EC50 for antiviral activity against Enterovirus D68 US/KY/14-18953 infected in human RD cells; format: toxicity, cell-based; conditions: read-out: Ratio CC50/EC50
[5] = Selectivity index, ratio of CC50 for cytotoxicity against human Huh-7 cells to IC50 for antiviral activity against recombinant VSV-deltaG pseudotyped GFP-tagged EBOV infected in human Huh-7 cells; format: toxicity, cell-based; conditions: read-out: Ratio CC50/IC50
SNB-19 = assay: (§1) Cytotoxicity against human SNB-19 cells incubated for 24 hrs; format: toxicity, cell-based; conditions: snb-19, 24 h
Vero = assay: (§2) Cytotoxicity against african green monkey Vero cells incubated for 48 hrs; format: toxicity, cell-based; conditions: chlorocebus sabaeus, vero, 48 h
Ebolavirus = assay: Antiviral activity against recombinant VSV-deltaG pseudotyped GFP-tagged EBOV infected in human Huh-7 cells preincubated with cells for 1 hr followed by viral infection and measured after 16 hrs by […] assay; format: functional, organism-based; conditions: Orthoebolavirus
[6] = test system: Human immunodeficiency virus 1; assay: Antiviral activity against HIV-1 infected in human HeLa P4 cells assessed as inhibition of viral particles production; format: functional, organism-based; conditions: Human immunodeficiency virus 1, HeLaP4
dengue virus type 2 = assay: Antiviral activity against Dengue virus serotype 2 infected in african green monkey Vero cells assessed as reduction in virus yield preincubated for 1 hr followed by replacement with medium containing compounds and measured after 48 hrs by crystal violet staining based plaque assay; format: functional, organism-based
[7] = Cytotoxicity against african green monkey Vero cells incubated for 48 hrs by CellTiter-Glo luminescence based assay; format: toxicity, cell-based; conditions: chlorocebus sabaeus
[8] = test system: Human immunodeficiency virus 1; assay: Antiviral activity against HIV-1 infected in human H9 cells assessed as inhibition of viral replication; format: functional, organism-based; conditions: Human immunodeficiency virus 1, H9
[9] = test system: Human immunodeficiency virus 1; assay: Anti-HIV activity against HIV-1 NL4.3 infected in human MT2 cells measured after 48 hrs by luminescence based assay; format: functional, organism-based; conditions: Human immunodeficiency virus 1, NL4.3, MT2, 48 h
Zika virus = assay: Antiviral activity against ZIKV PRVABC59; format: functional, organism-based
Method in brief: (§3)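 Human glioblastoma SNB-19 cells were infected with ZIKV strain PRVABC59 at MOI 1. Virus production was measured by titer assay in Vero cells. Niclosamide served as positive and quality control in each antiviral assay.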

[10] = as §1; format: toxicity, cell-based; conditions: SNB-19 cells
[11] = as §2; format: toxicity, cell-based; conditions: chlorocebus sabaeus, Vero cells
[12] = Selectivity index, ratio of CC50 for cytotoxicity against human SNB-19 cells to EC50 for antiviral activity against ZIKV PRVABC59; format: toxicity, cell-based; conditions: read-out: Ratio CC50/EC50; method in brief: as §3
[13] = Selectivity index, ratio of CC50 for cytotoxicity against african green monkey Vero cells to EC50 for antiviral activity against ZIKV PRVABC59; format: toxicity, cell-based; conditions: read-out: Ratio CC50/EC50

O=C(O)c1ccc2ccc(/C=C/c3ccccc3)nc2c1O
IC50 [1]: 5300 nM

COc1ccc2nc(OC)c(/C=C3\NC(=O)N(Cc4ccccc4)C3=O)cc2c1
EC50 [2]: 270 nM | EC50 [3]: 520 nM

CN(C)CCNC(=O)c1cc(Oc2cccs2)nc2ccccc12
EC50 (enterovirus D68): 40 nM | selectivity ratio [4]: > 600

COc1ccc2nc(Cl)c(/C=C3\NC(=O)N(CCc4ccccc4)C3=O)cc2c1
EC50 [2]: 1010 nM | EC50 [3]: 520 nM

CCN(CC)Cc1cc(Nc2ccnc3cc(Cl)ccc23)ccc1O [AMODIAQUINE]
selectivity ratio [5]: 37

Cc1ccc2cc(/C=C3\NC(=O)N(Cc4ccccc4)C3=O)c(Cl)nc2c1
EC50 [2]: 710 nM | EC50 [3]: 520 nM

C=C1CC[C@@H]2[C@](C)(CO)[C@H](O)CC[C@@]2(C)[C@@H]1C/C=C1/C(=O)OC[C@@H]1Oc1c(Cl)cc(Cl)c2cccnc12
CC50 (SNB-19): > 100000 nM | CC50 (Vero): > 100000 nM

CN(C)CCNC(=O)c1cc(Oc2ccccc2)nc2ccc(F)cc12
EC50 (enterovirus D68): 600 nM

O=C1N/C(=C\c2cccc3ccccc23)C(=O)N1Cc1ccccc1
EC50 [2]: 1520 nM | EC50 [3]: 520 nM

COc1ccc2cc(/C=C3\NC(=O)N(CCc4ccccc4)C3=O)c(Cl)nc2c1
EC50 [2]: 460 nM | EC50 [3]: 520 nM

CCCCN(CCCC)Cc1cc(Nc2ccnc3cc(Cl)ccc23)ccc1O
IC50 (Ebolavirus): 720 nM | selectivity ratio [5]: > 130

O=C(O)/C=C\c1cc(C(=O)O)c(O)c2cc(/C=C/c3ccc(O)c(O)c3)ccc12
IC50 [6]: 35000 nM

O=C(NCc1ccc(O)c(O)c1O)c1ccc2ccc(C(=O)O)c(O)c2n1
IC50 [1]: 1500 nM

Cc1ccc2nc(Cl)c(/C=C3\NC(=O)N(Cc4ccccc4)C3=O)cc2c1
EC50 [2]: 5540 nM | EC50 [3]: 520 nM

CCCCCCCCN(C)Cc1cc(Nc2ccnc3cc(I)ccc23)ccc1O
IC50 (Ebolavirus): 260 nM | selectivity ratio [5]: > 100

CC(C)c1ccc2c(Cl)cc(Cl)c(O)c2n1
IC50 (dengue virus type 2): 3030 nM | CC50 at 48 h [7]: 16100 nM

COc1c2ccc(O)cc2nc2occc12 [CONFUSAMELINE]
EC50 [8]: < 5850 nM

Cc1cccc2cc(/C=C3\NC(=O)N(Cc4ccccc4)C3=O)c(Cl)nc12
EC50 [2]: 148 nM | EC50 [3]: 520 nM

COc1nc2ccccc2cc1/C=C1\NC(=O)N(Cc2ccccc2)C1=O
EC50 [2]: 1410 nM | EC50 [3]: 520 nM

O=C(O)c1ccc2ccc(/C=C/c3ccc(O)c(O)c3)nc2c1O
IC50 [1]: 2400 nM

Cc1cc(C)c2c(c1)N[C@H](c1cccc(N)c1)C[C@@H]2N1CCCC1=O
IC50 [9]: 50000 nM

O=C1N/C(=C\c2cc3ccccc3nc2Cl)C(=O)N1CCc1ccccc1
EC50 [2]: 2920 nM | EC50 [3]: 520 nM

Nc1cccc([C@@H]2C[C@H](N3CCCC3=O)c3ccccc3N2)c1
IC50 [9]: 50000 nM

COc1ccc2nc(Cl)c(/C=C3\NC(=O)N(Cc4ccccc4)C3=O)cc2c1
EC50 [2]: 1960 nM | EC50 [3]: 520 nM

C=C1CC[C@H]2[C@@](C)(CCC(O)[C@@]2(C)CO)[C@@H]1C/C=C1/C(=O)OC[C@H]1Oc1cccc2cccnc12 (some centres not stated)
EC50 (Zika virus): 11000 nM | CC50 at 24 h [10]: 60100 nM | CC50 at 48 h [11]: 22800 nM | selectivity ratio [12]: 5.5 | selectivity ratio [13]: 2.1

COc1cc2c(c(OC)c1)[C@@H](N1CCCC1=O)C[C@@H](c1cccc(N)c1)N2
IC50 [9]: 50000 nM

CCN(CC)Cc1cc(Nc2c(Oc3ccccc3)cnc3cc(Cl)ccc23)ccc1O
IC50 (Ebolavirus): 730 nM

COc1c2[nH]c3occc3c(OC)c-2ccc1=O [HAPLOPINE]
EC50 [8]: < 5850 nM
